# Test results published in paper PMC7750258 (Progress in neuro-psychopharmacology & biological psychiatry, 2020).
# Like-named read-outs stand apart in the source and are kept apart here.
# How the values were obtained:
# C57BL/6J mice = assay: THC drug discrimination in mice; type: in vivo; conditions: for ED50 (± SEM), THC drug discrimination: compound alone, i.p. 30 min pre-session; for substitution for the THC training dose: mice of both sexes
# ICR mice [1] = assay: Cannabinoid tetrad: locomotor activity; type: in vivo; conditions: female and male ICR mice, i.p., 10 min session 30 min after injection
# rats = conditions: ref Tseng and Craft (2001); cited from earlier work
# ICR mice [2] = assay: Cannabinoid tetrad: rectal temperature; type: in vivo; conditions: for effect on body temperature: ICR mice of both sexes; for Body Temperature ED50 (± SEM): i.p., n=6, maximal effect −6°C
# Procedure, shortened: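 Adult drug-naïve ICR mice of both sexes (n=6 per sex per dose) received vehicle or test compound. Baseline rectal temperature was taken before injection. Temperature was re-measured immediately after a 10 min locomotor session that began 30 min post-injection. […] It came from least-squares linear regression on the linear part of the dose-effect curve against log10 dose.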
# ICR mice [3] = assay: Cannabinoid tetrad: ring immobility; type: in vivo; conditions: for effect on ring immobility: ICR mice of both sexes; for Ring Immobility ED50 (± SEM): i.p., n=6, maximal effect 100% immobility
# Procedure, shortened: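 Drug-naïve adult ICR mice, males and females (n=6 per sex per dose), were dosed with vehicle or test compound. At 50 min post-injection each mouse was placed on an elevated ring. Time spent immobile over 5 min was divided by 300 s and multiplied by 100 to give percent immobility.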
# CB1 receptor [4] = molecular target: T1, CB1 receptor (Mus musculus, UniProt P47746); assay: [3H]CP55,940 displacement binding in mouse cerebellar membranes; design: species or system ICR mice; conditions: read-out: CB1 Binding Affinity (Ki in nM), cerebellum, N = 4 / value
# Sprague-Dawley rats = assay: THC drug discrimination in rats; type: in vivo
# CB1 receptor [5] = molecular target: CB1 receptor (Rattus norvegicus, UniProt P20272); assay: Agonist-stimulated [35S]GTPγS binding in rat cerebellar membranes; type: biochemical, Sprague-Dawley rats; conditions: rat cerebellum, both sexes
# CB1 receptor [6] = molecular target: T1, CB1 receptor; assay: Agonist-stimulated [35S]GTPγS binding in mouse cerebellar membranes; type: biochemical, ICR mice; conditions: mouse cerebellum, both sexes
# [7] = ref Huestis, 2007; Mazur et al., 2009; cited from earlier work
# T1 sequence (P47746 whole entry): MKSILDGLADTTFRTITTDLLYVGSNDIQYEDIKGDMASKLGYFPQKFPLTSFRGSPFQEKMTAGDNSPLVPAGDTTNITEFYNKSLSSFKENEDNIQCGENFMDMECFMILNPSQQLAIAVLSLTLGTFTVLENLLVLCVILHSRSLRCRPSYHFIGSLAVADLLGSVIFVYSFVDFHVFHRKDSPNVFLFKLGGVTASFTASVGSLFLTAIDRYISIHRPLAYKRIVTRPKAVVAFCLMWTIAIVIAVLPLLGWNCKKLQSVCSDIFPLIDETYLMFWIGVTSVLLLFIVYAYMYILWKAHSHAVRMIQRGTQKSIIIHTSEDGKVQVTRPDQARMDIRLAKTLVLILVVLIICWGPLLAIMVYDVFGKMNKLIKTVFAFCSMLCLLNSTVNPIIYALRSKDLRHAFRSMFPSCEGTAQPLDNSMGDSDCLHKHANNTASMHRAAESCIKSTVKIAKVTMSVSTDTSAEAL
# Chain of CB1 receptor (Rattus norvegicus, UniProt P20272) (P20272 whole entry): as the sequence (P47746 whole entry) above, with D95E counted along it
molecule,measurement,setting,value
11-OH-Δ^9-tetrahydrocannabinol [11-OH-THC],greater potency than THC in THC drug discrimination,"C57BL/6J mice; C57Bl/6J mice, range across sexes",7- to 9 fold
same,more potent than THC in THC drug discrimination,C57BL/6J mice; female mice,7 fold
same,response rate compared to vehicle,"C57BL/6J mice; female mice, subset n=8",but not in females
same,"ED50 (± SEM), THC drug discrimination","C57BL/6J mice; female mice, subset n=8",0.28 mg/kg
same,more potent than THC in THC drug discrimination,C57BL/6J mice; male mice,9 fold
same,response rate compared to vehicle,"C57BL/6J mice; male mice, subset n=8",significantly decreased by 3 mg/kg 11-OH-THC
same,"ED50 (± SEM), THC drug discrimination","C57BL/6J mice; male mice, subset n=8",0.24 mg/kg
same,substitution for the THC training dose,C57BL/6J mice,dose-dependently substituted for THC
same,effect on locomotor activity,ICR mice [1],Neither drug significantly decreased locomotor activity
same,potency in female vs male rats,rats,about twice as potent in female than male rats
same,effect on body temperature,ICR mice [2],decreases in body temperature
same,"greater potency than THC, hypothermia","ICR mice [2]; ICR mice, range across sexes",7- to 31 fold
same,Body Temperature ED50 (± SEM),ICR mice [2]; female ICR mice,0.19 (0.006–6.1)
same,Body Temperature ED50 (± SEM),ICR mice [2]; male ICR mice,0.70 (0.22–2.26)
same,effect on ring immobility,ICR mice [3],clear and significant dose-dependent increases in ring immobility
same,"greater potency than THC, catalepsy","ICR mice [3]; ICR mice, range across sexes",7- to 15 fold
same,Ring Immobility ED50 (± SEM),ICR mice [3]; female ICR mice,0.16 (out of range)
same,Ring Immobility ED50 (± SEM),ICR mice [3]; male ICR mice,0.57 (0.07–4.57)
"CCCCCCC(C)(C)c1ccc([C@@H]2C[C@H](O)CC[C@H]2CCCO)c(O)c1 [CP55,940]",Ki,CB1 receptor [4]; female mice,0.48 nM
same,Ki,CB1 receptor [4]; male mice,0.56 nM
"CCCCCc1cc(O)c2c(c1)OC(C)(C)[C@@H]1CCC(C)=C[C@@H]21 [THC, Δ^9-tetrahydrocanabinol]",response rate compared to vehicle,"C57BL/6J mice; all mice (15 female, 20 male), first and second THC dose-effect curves",significantly increased overall responding across both sexes at doses of 3 and 5.6 mg/kg during the first test and over a dose range of 3–10 mg/kg during the second test
same,response rate compared to vehicle,"C57BL/6J mice; female mice, subset n=8",but not in females
same,response rate compared to vehicle,"C57BL/6J mice; male mice, subset n=8",significantly decreased by 30 mg/kg THC
same,substitution for the THC training dose,C57BL/6J mice,dose-dependently substituted for the 5.6 mg/kg training dose
same,effect on locomotor activity,ICR mice [1],Neither drug significantly decreased locomotor activity
same,more potent in female than in male rats,Sprague-Dawley rats; THC drug discrimination,2.8 fold
same,substitution for the THC training dose,Sprague-Dawley rats; rats of both sexes,dose-dependently substituted for the 1.7 mg/kg training dose in both sexes
same,response rate compared to vehicle,"Sprague-Dawley rats; rats, both sexes",3 mg/kg THC significantly decreased overall responding across both sexes
same,functional character in [35S]GTPγS assay,CB1 receptor [5],partial agonists
same,effect on body temperature,ICR mice [2],decreases in body temperature
same,effect on ring immobility,ICR mice [3],clear and significant dose-dependent increases in ring immobility
same,functional character in [35S]GTPγS assay,CB1 receptor [6],partial agonists
"CCCCCc1cc(O)c2c(c1)OC(C)(C)[C@@H]1CCC(C(=O)O)=C[C@@H]21 [THC-COOH, 11-nor-9-carboxy-Δ^9-tetrahydrocannabinol]",cannabimimetic effects,[7],lacks cannabimimetic effects
"Cc1c(C(=O)NN2CCCCC2)nn(-c2ccc(Cl)cc2Cl)c1-c1ccc(Cl)cc1 [rimonabant, 5-(4-chlorophenyl)-1-(2,4-dichlorophenyl)-4-methyl-N-(piperidin-1-yl)-1H-pyrazole-3-carboxamide]",rightward shift of THC dose-effect curve,"C57BL/6J mice; 1 mg/kg antagonist i.p. 10 min before THC, both sexes",~ 7 fold
same,effect of antagonist on substitution by 1 mg/kg 11-OH-THC,"C57BL/6J mice; 1 mg/kg rimonabant or 3 mg/kg SR144528 i.p. 10 min prior, n=8/sex",blocked maximal substitution produced by 1 mg/kg 11-OH-THC
same,response rate compared to vehicle,"C57BL/6J mice; male mice, subset n=8",significantly suppressed compared to vehicle alone treatment
